Source: ChEMBL document CHEMBL1142487, “Design, synthesis, and structure-activity relationship of novel opioid kappa-agonists” (Bioorg Med Chem, 2008)
Activity calls are given as the source filed them. The rule behind the calls is not given here.

Experiments:
Mus musculus [1] = assay: Antinociceptive activity in sc dosed mouse assessed as inhibition of acetic acid-induced writhing administered 15 mins before acetic acid challenge; assay type: functional
Procedure, shortened: (§1)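 Male mice (5 weeks old) received test compound sc into the rostral back or po, 15 min before ip 0.6% aqueous acetic acid (0.1 mL/10 g). Writhes were counted over 10 min, starting 10 min after the acid. […] The po/sc ED50 ratio was calculated.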

[2] = biological target: Delta-type opioid receptor (Mus musculus) (UniProt P32300); assay: Equilibrium constant, ratio of IC50 for delta opioid receptor in ddy mouse vas deferens in presence of 10 nM Naltrindole to IC50 for delta opioid receptor in ddy mouse vas deferens
Procedure, shortened: (§2)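 Electrically stimulated ddY mouse vas deferens was held in Krebs-Henseleit at 37 °C under 95% O2/5% CO2. Tissue was preincubated 20 min with antagonist before the test agonist: naloxone 30 nM (μ), NTI 10 nM (δ), or nor-BNI 10 nM (κ). IC50s were compared with and without antagonist. Ke = [antagonist]/(IC50 ratio − 1).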

[3] = biological target: Kappa-type opioid receptor (Mus musculus, UniProt P33534); assay: Agonist activity at kappa opioid receptor in ddy mouse vas deferens assessed as inhibition of electric stimulation-induced contraction; assay type: functional, tissue-based
[4] = biological target: Kappa-type opioid receptor (Mus musculus) (UniProt P33534); assay: Equilibrium constant, ratio of IC50 for kappa opioid receptor in ddy mouse vas deferens in presence of 10 nM nor-BNI to IC50 for kappa opioid receptor in ddy mouse vas deferens; procedure, shortened: as §2
Mus musculus [5] = assay: Antinociceptive activity in po dosed mouse assessed as inhibition of acetic acid-induced writhing administered 15 mins before acetic acid challenge; assay type: functional; procedure, shortened: as §1
Mus musculus [6] = assay: Ratio of ED50 for acetic acid-induced writhing in po dosed mouse to ED50 for acetic acid-induced writhing in sc dosed mouse; assay type: functional; procedure, shortened: as §1
Mus musculus [7] = assay: Inhibition of acetic acid-induced writhing in sc dosed mouse up to 180 mins administered 15 mins before acetic acid challenge; assay type: functional, organism-based
[8] = biological target: Mu-type opioid receptor (Mus musculus) (UniProt P42866); assay: Equilibrium constant, ratio of IC50 for mu opioid receptor in ddy mouse vas deferens in presence of 30 nM naloxone to IC50 for mu opioid receptor in ddy mouse vas deferens; procedure, shortened: as §2
Mus musculus [9] = assay: Antinociceptive activity in mouse assessed as inhibition of acetic acid-induced writhing at 10 mg/kg, sc administered 15 mins before acetic acid challenge; assay type: functional; details: route subcutaneous; procedure, shortened: as §1
[10] = biological target: Kappa-type opioid receptor (Mus musculus) (UniProt P33534); assay: Agonist activity at kappa opioid receptor in ddy mouse vas deferens assessed as inhibition of electric stimulation-induced contraction at 1 uM; assay type: functional, tissue-based

Structure (SMILES)	ED50 (Mus musculus [1])	Ke [2]	IC50 [3]	Ke [4]	ED50 (Mus musculus [5])	Ratio ED50 (Mus musculus [6])	Activity (Mus musculus [7])	Ke [8]	inhibition in vivo at 10 mg/kg (Mus musculus [9])	inhibition [10]
O=C(/C=C/c1ccoc1)N[C@@H]1CC[C@@]2(O)[C@H]3Cc4ccc(O)c5c4[C@@]2(CCN3CC2CC2)[C@H]1O5	0.95 mg/kg	8100 nM	0.869 nM	0.44 nM	–	–	–	–	–	–
CN(C(=O)/C=C/c1ccsc1)[C@@H]1CC[C@@]2(O)[C@H]3Cc4ccc(O)c5c4[C@@]2(CCN3CC2CC2)[C@H]1O5	–	–	0.1 nM	1.71 nM	0.04 mg/kg	9.5	Active	–	–	–
CN(C(=O)/C=C/c1ccoc1)[C@@H]1CC[C@@]2(O)[C@H]3Cc4cccc5c4[C@@]2(CCN3CC2CC2)[C@H]1O5	–	8.4 nM	27.2 nM	0.07 nM	–	–	–	12 nM	–	–
CN(C(=O)Cc1ccc(Cl)c(Cl)c1)[C@@H]1CC[C@@]2(O)[C@H]3Cc4ccc(O)c5c4[C@@]2(CCN3CC2CC2)[C@H]1O5	–	1110 nM	17 nM	1.37 nM	18 mg/kg	39.1	–	17000 nM	–	–
CCCCCC(=O)N[C@@H]1CC[C@@]2(O)[C@H]3Cc4ccc(O)c5c4[C@@]2(CCN3CC2CC2)[C@H]1O5	–	2.3 nM	25 nM	0.26 nM	–	–	–	4.4 nM	25%	–
CN(C(=O)/C=C/C1CCCCC1)[C@@H]1CC[C@@]2(O)[C@H]3Cc4ccc(O)c5c4[C@@]2(CCN3CC2CC2)[C@H]1O5	0.004 mg/kg	143 nM	0.457 nM	1.08 nM	0.071 mg/kg	17	Active	5710 nM	–	–
CCCCCCS[C@@H]1CC[C@@]2(O)[C@H]3Cc4ccc(O)c5c4[C@@]2(CCN3CC2CC2)[C@H]1O5	15.8 mg/kg	–	–	–	–	–	–	–	–	38%
CN(C(=O)/C=C/c1ccoc1)[C@@H]1CC[C@H]2[C@H]3Cc4ccc(O)c5c4[C@@]2(CCN3CC2CC2)[C@H]1O5	0.02 mg/kg	1.31 nM	0.035 nM	0.07 nM	–	–	–	8.04 nM	–	–
CN(C(=O)/C=C/c1ccoc1)[C@@H]1CC[C@@]2(O)[C@H]3Cc4ccc(N)c5c4[C@@]2(CCN3CC2CC2)[C@H]1O5	0.2 mg/kg	–	–	–	–	–	–	–	–	–
CN(C(=O)/C=C/c1ccoc1)[C@H]1CC[C@@]2(O)[C@H]3Cc4ccc(O)c5c4[C@@]2(CCN3CC2CC2)[C@H]1O5	–	–	–	–	0.13 mg/kg	–	–	–	–	–
CCCCCCN[C@@H]1CC[C@@]2(O)[C@H]3Cc4ccc(O)c5c4[C@@]2(CCN3CC2CC2)[C@H]1O5	–	–	2 nM	0.3 nM	–	–	–	14 nM	–	–
CN(C(=O)Cc1ccc(Cl)c(Cl)c1)[C@H]1CC[C@@]2(O)[C@H]3Cc4ccc(O)c5c4[C@@]2(CCN3CC2CC2)[C@H]1O5	–	17.1 nM	0.4 nM	0.55 nM	0.83 mg/kg	48	–	53 nM	–	–
O=C(/C=C/c1ccoc1)S[C@@H]1CC[C@@]2(O)[C@H]3Cc4ccc(O)c5c4[C@@]2(CCN3CC2CC2)[C@H]1O5	> 10 mg/kg	–	–	–	–	–	–	–	–	–
CN(C(=O)/C=C/c1ccccc1)[C@H]1CC[C@@]2(O)[C@H]3Cc4ccc(O)c5c4[C@@]2(CCN3CC2CC2)[C@H]1O5	0.0033 mg/kg	41.6 nM	0.42 nM	0.16 nM	0.032 mg/kg	9.7	Active	14000 nM	–	–
COc1cccc(/C=C/C(=O)N(C)[C@@H]2CC[C@@]3(O)[C@H]4Cc5ccc(O)c6c5[C@@]3(CCN4CC3CC3)[C@H]2O6)c1	0.0011 mg/kg	96.4 nM	0.75 nM	1.6 nM	0.0048 mg/kg	4.4	Active	60.9 nM	–	–
CN(C(=O)/C=C/c1ccccc1)[C@@H]1CC[C@@]2(O)[C@H]3Cc4ccc(O)c5c4[C@@]2(CCN3CC2CC2)[C@H]1O5	0.002 mg/kg	263 nM	0.166 nM	0.861 nM	0.011 mg/kg	5.5	Active	922 nM	–	–
